Experiment [1] can be described thus: reducers of endogenous Her2 protein level, primary screen, SKBR3 breast tumor cells, AlphaScreen, ATP viability (AID 461;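 active = Her2 level under about 52% in both replicate screens, with viability over 70% of control, limit read from the data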;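 for Her2 level: lower value means less Her2 protein in the cells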;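 for viability: percent of carrier control wells set as 100% viability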). The conditions noted are these: 18-24 h, measured here: SKBR3 viability, ATP luminescence, at 10 µM. A general note: Bead proximity is the source of the signal in Alpha formats.
The target of experiment [2] is Receptor tyrosine-protein kinase erbB-2 (Homo sapiens) (UniProt P04626). Described as above. As to conditions: 18-24 h, at 10 µM, stronger effect = lower value.
Chain of Receptor tyrosine-protein kinase erbB-2 (Homo sapiens) (P04626 whole entry, looked up): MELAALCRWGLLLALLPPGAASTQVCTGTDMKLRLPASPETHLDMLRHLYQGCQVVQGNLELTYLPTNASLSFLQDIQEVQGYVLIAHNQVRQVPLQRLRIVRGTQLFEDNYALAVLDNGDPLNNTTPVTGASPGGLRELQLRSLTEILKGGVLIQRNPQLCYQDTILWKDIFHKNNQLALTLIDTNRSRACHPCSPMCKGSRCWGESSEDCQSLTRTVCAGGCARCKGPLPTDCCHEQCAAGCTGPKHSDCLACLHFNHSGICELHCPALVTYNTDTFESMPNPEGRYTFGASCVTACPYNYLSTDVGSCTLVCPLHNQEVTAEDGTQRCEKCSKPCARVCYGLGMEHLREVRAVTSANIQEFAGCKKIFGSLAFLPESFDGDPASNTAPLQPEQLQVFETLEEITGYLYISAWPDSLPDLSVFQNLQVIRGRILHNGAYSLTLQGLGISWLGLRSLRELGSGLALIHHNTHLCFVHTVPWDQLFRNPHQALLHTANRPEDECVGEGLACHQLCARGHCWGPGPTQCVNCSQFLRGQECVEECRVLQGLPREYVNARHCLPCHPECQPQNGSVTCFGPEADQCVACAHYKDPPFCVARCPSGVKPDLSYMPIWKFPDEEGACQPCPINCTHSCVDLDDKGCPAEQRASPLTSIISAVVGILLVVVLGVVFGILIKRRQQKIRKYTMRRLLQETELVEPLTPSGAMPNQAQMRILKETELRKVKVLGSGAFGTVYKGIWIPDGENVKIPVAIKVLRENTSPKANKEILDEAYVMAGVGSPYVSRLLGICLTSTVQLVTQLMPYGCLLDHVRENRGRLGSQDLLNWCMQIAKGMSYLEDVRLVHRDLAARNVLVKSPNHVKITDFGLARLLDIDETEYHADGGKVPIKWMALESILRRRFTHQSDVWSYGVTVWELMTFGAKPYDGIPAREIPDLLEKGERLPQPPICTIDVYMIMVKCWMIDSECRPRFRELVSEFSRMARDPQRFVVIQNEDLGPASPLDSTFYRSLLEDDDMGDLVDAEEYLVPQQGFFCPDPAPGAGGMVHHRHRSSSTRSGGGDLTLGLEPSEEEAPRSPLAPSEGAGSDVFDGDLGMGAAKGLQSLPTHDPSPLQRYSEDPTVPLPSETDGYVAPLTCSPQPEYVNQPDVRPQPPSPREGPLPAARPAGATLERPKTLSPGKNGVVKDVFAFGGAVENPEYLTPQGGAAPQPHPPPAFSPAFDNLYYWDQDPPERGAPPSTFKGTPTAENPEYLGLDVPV
The nature of experiment [3]: SK-BR-3 cell growth inhibitors, pilot screen, 24 h, human (AID 572;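 active = viability at or below 10% of carrier control in both of two separate runs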;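 note: compound exposure lasted between 18 and 24 h rather than exactly 24 h; 100% = carrier-treated control wells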). As to conditions: SK-BR-3 viability, CellTiter-Glo luminescence, at 10 µM, stronger effect = lower value. (ATP-based viability assays read luminescence as a measure of living cells.)
The nature of experiment [4]: HUVEC growth inhibition – cell-based, human, primary screen (AID 575;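 active = viability at or below 30% in both replicate assays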;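 note: 100% = median of untreated cell wells with 0.1% DMSO on each plate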). The conditions noted are these: HUVEC proliferation, CellTiter-Glo luminescence, 72 h; at 10 µM; stronger effect = lower value. Summed up:
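Test system: HUVEC primary cells. Quantity: 1250 endothelial cells in each well. Dosing: single-point 10 µM, DMSO 0.1% final. Incubation: 72 h treatment at 37 °C. Measured by: CTG luminescence. Control set: DMSO cell controls and MePR drug controls. Plate: collagen-coated 384-well format.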

Experiment [5] can be described thus: growth inhibitors of H69AR lung tumor, primary screen, human, duplicate replicates (AID 580;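 active = viability at or under a set limit in both replicates, limit being median viability minus 3 SD, cut at about 48% in these data, passing the limit was not always enough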;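 note: 100% = mean luminescence of untreated wells and 0% = no signal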). As to conditions: H69AR lung tumor cells viability, ATP luminescence, 72 h; at 10 µM; stronger effect = lower value.
The nature of experiment [6]: reversal of MRP1-mediated doxorubicin resistance, pilot screen, H69AR cells, doxorubicin co-treatment (AID 601). As to conditions: CellTiter-Glo, 72 h, at 10 µM; for differential viability (reversal): stronger effect = higher value.
Experiment [7] is described as follows: 384-well plate pilot, post-Golgi transport modulator project, inhibition of yeast transport mutant growth (AID 636; in the data active = inhibition above about 31%). As to conditions: absorbance 615 nm, about 18 h, stronger effect = higher value.
Experiment [8] can be described thus: growth suppression of yeast trafficking mutant, preliminary HTS, modulators of trafficking downstream of Golgi apparatus project, 1536-format plate, OD 615 nm (AID 637; in the data active = inhibition above about 30%). The conditions noted are these: yeast transport mutant growth, absorbance 615 nm, 18 h; stronger effect = higher value.
Setting [9] is: H69AR cells + 2 uM doxorubicin, measured here: viability with 2 uM doxorubicin, stronger effect = lower value.
Where [10] appears, read: H69AR cells, compound alone cytotoxicity.

Activity calls are given as the source filed them.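 Rule for the calls, unless noted: active = viability loss from added drug above about 55%, and viability with drug at most 40%, in both replicates (limit read from the data, passing the limit was not always enough); inconclusive = both conditions met in only one replicate; inactive = neither replicate meets both conditions.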

As a reminder, the viability is a read-out of living cells in per cent, often relative to untreated cells. Usually inhibition stands for the change of the read-out against control, counted positive when it falls.

With `O=c1[nH]c2sc3c(c2c2nncn12)CCCC3`, the viability was 136% in experiment [1]; 136% (inactive) in experiment [3]; 76.4% (inactive) in experiment [4]; 100% (inactive) in experiment [5]; 92.7% in experiment [6] (setting [9]); 100% in experiment [6] (setting [10]). Further, the Her2 level in experiment [2] is 114% (inactive). For the same compound, the differential viability (reversal) in experiment [6] (H69AR cells + 2 uM doxorubicin) is 7.53% (inactive). In addition, the inhibition was -6.16% (inactive) in experiment [7] and 2.54% (inactive) in experiment [8].
As for `Cc1ccc2[nH]c(=O)c(CN(Cc3ccc4c(c3)OCO4)Cc3nnnn3Cc3ccco3)cc2c1`, the viability was 102% in experiment [1]; 102% (inactive) in experiment [3]; 106% (inactive) in experiment [4]; 88.9% (inactive) in experiment [5]; 92.6% in experiment [6] (setting [9]); 88.9% in experiment [6] (setting [10]). In addition, the Her2 level in experiment [2] was 93% (inactive). Also, the differential viability (reversal) in experiment [6] (H69AR cells + 2 uM doxorubicin) is -3.68% (inactive). Also, the inhibition in experiment [7] was -2.99% (inactive); in experiment [8], -3.49% (inactive).
For `O=C(CNS(=O)(=O)c1ccc(Br)s1)N1CCN(c2ncccn2)CC1`, the viability is 98.5% in experiment [1]; 98.5% (inactive) in experiment [3]; 122% (inactive) in experiment [4]; 94.6% (inactive) in experiment [5]; 98.7% in experiment [6] (setting [9]); 94.6% in experiment [6] (setting [10]). Further, the Her2 level in experiment [2] was 116% (inactive). In experiment [6] (H69AR cells + 2 uM doxorubicin), the differential viability (reversal) is -4.04% (inactive). In addition, the inhibition in experiment [7] is -4.87% (inactive); in experiment [8] it was -1.31% (inactive).
Regarding `Fc1ccc(C(c2nnnn2Cc2ccco2)N2CCN(C3CCCCC3)CC2)cc1` (stereo not given), the viability in experiment [1] was 67%; in experiment [3], 67% (inactive); in experiment [4], 92.5% (inactive); in experiment [5], 94.1% (inactive); in experiment [6] (setting [9]), 88.5%; in experiment [6] (setting [10]), 94.1%. In experiment [2], the Her2 level was 86.5% (inactive). The differential viability (reversal) in experiment [6] (H69AR cells + 2 uM doxorubicin) was 5.67% (inactive). Besides, the inhibition was 2% (inactive) in experiment [7] and 21.9% (inactive) in experiment [8].
In the case of `COC(=O)c1onc(C(=O)c2ccccc2)c1C(=O)OC`, the viability in experiment [1] was 104%; in experiment [3] it was 104% (inactive); in experiment [4], 98.8% (inactive); in experiment [5], 97.1% (inactive); in experiment [6] (setting [9]), 84.4%; in experiment [6] (setting [10]) it was 97.1%. The Her2 level in experiment [2] was 89.5% (inactive). The differential viability (reversal) in experiment [6] (H69AR cells + 2 uM doxorubicin) is 12.7% (inactive). The inhibition in experiment [7] is -4.34% (inactive); in experiment [8], 3.71% (inactive).
Regarding `COC(=O)c1cc2oc(C)cc2n1CC(=O)Nc1ccc(C)c(C)c1`, the viability was 85.5% in experiment [1]; 85.5% (inactive) in experiment [3]; 59.5% (inactive) in experiment [4]; 83.8% (inactive) in experiment [5]; 87.1% in experiment [6] (setting [9]); 83.8% in experiment [6] (setting [10]). Moreover, the Her2 level in experiment [2] is 83% (inactive). The differential viability (reversal) in experiment [6] (H69AR cells + 2 uM doxorubicin) is -3.33% (inactive). In addition, the inhibition in experiment [7] is 0.51% (inactive); in experiment [8] it was -7% (inactive).
`O=C(CSc1nnc(-c2cccs2)o1)N1CCOCC1`: the viability was 107% in experiment [1]; 107% (inactive) in experiment [3]; 99.4% (inactive) in experiment [4]; 96.6% (inactive) in experiment [5]; 101% in experiment [6] (setting [9]); 96.6% in experiment [6] (setting [10]). Further, in experiment [2], the Her2 level is 92.5% (inactive). Also, the differential viability (reversal) in experiment [6] (H69AR cells + 2 uM doxorubicin) was -4.63% (inactive). Further, the inhibition in experiment [7] is -3.6% (inactive); in experiment [8] it was -1.45% (inactive).
For the compound `Cc1ccc(CN2C(=O)CCC2C(=O)NCCCN2CCC(C)CC2)cc1` (stereo not given), the viability was 98.5% in experiment [1]; 98.5% (inactive) in experiment [3]; 93.7% (inactive) in experiment [4]; 103% (inactive) in experiment [5]; 101% in experiment [6] (setting [9]); 103% in experiment [6] (setting [10]). For the same compound, the Her2 level in experiment [2] was 88.5% (inactive). In addition, the differential viability (reversal) in experiment [6] (H69AR cells + 2 uM doxorubicin) is 2.18% (inactive). Further, the inhibition in experiment [7] is -5.73% (inactive); in experiment [8] it was 6.89% (inactive).
As for `Cc1nnc(NCCc2ccccc2)n(N)c1=O`, the viability in experiment [1] was 107%; in experiment [3], 107% (inactive); in experiment [4], 120% (inactive); in experiment [5], 94.1% (inactive); in experiment [6] (setting [9]) it was 97.8%; in experiment [6] (setting [10]) it was 94.1%. In experiment [2], the Her2 level was 104% (inactive). For the same compound, in experiment [6] (H69AR cells + 2 uM doxorubicin), the differential viability (reversal) was -3.7% (inactive). In addition, the figures for the inhibition in experiment [7] and in experiment [8] were -0.4% (inactive) and -9.03% (inactive), respectively.
For `COc1ccc(S(=O)(=O)N2CN(Cc3ccco3)c3nc4ccccc4nc32)cc1`, the viability in experiment [1] was 101%; in experiment [3] it was 101% (inactive); in experiment [4], 99.2% (inactive); in experiment [5] it was 102% (inactive); in experiment [6] (setting [9]), 94.2%; in experiment [6] (setting [10]), 102%. The Her2 level in experiment [2] is 84.5% (inactive). Further, the differential viability (reversal) in experiment [6] (H69AR cells + 2 uM doxorubicin) is 7.69% (inactive). The inhibition is 1.82% (inactive) in experiment [7] and 1.11% (inactive) in experiment [8].
For the compound `O=C1N2c3ccccc3CCc3cccc(c32)C1(O)C(F)(F)F` (stereo not given), the viability in experiment [1] is 94.5%; in experiment [3] it was 94.5% (inactive); in experiment [4], 96.4% (inactive); in experiment [5] it was 95.7% (inactive); in experiment [6] (setting [9]), 95%; in experiment [6] (setting [10]), 95.7%. For the same compound, the Her2 level in experiment [2] was 90.5% (inactive). The differential viability (reversal) in experiment [6] (H69AR cells + 2 uM doxorubicin) was 0.66% (inactive). Also, the inhibition was -5.87% (inactive) in experiment [7] and 6.56% (inactive) in experiment [8].
In the case of `CCOCCc1nnc(NC(=O)c2ccc(OC)c(OC)c2)s1`, the viability in experiment [1] is 107%; in experiment [3] it was 107% (inactive); in experiment [4], 62.8% (inactive); in experiment [5], 94.4% (inactive); in experiment [6] (setting [9]) it was 96.4%; in experiment [6] (setting [10]) it was 94.4%. In addition, the Her2 level in experiment [2] was 86% (inactive). For the same compound, the differential viability (reversal) in experiment [6] (H69AR cells + 2 uM doxorubicin) is -1.97% (inactive). Moreover, the inhibition in experiment [7] was -6.4% (inactive); in experiment [8], -3.39% (inactive).
Regarding `Cn1cc(Br)c(C(=O)NC2CCCCC2)n1`, the viability in experiment [1] is 102%; in experiment [3], 102% (inactive); in experiment [4], 96.7% (inactive); in experiment [5] it was 94.3% (inactive); in experiment [6] (setting [9]), 90.9%; in experiment [6] (setting [10]), 94.3%. In addition, in experiment [2], the Her2 level is 112% (inactive). Besides, the differential viability (reversal) in experiment [6] (H69AR cells + 2 uM doxorubicin) is 3.45% (inactive). Besides, the inhibition in experiment [7] is 3.33% (inactive); in experiment [8] it was 0.79% (inactive).
As for `O=C(Cn1ccc2ccccc2c1=O)Nc1ccc2c(c1)OCO2`, the viability in experiment [1] was 104%; in experiment [3] it was 104% (inactive); in experiment [4] it was 95.7% (inactive); in experiment [5], 107% (inactive); in experiment [6] (setting [9]) it was 92.2%; in experiment [6] (setting [10]) it was 107%. The Her2 level in experiment [2] was 95.5% (inactive). Also, in experiment [6] (H69AR cells + 2 uM doxorubicin), the differential viability (reversal) was 14.8% (inactive). Moreover, the inhibition was 1.49% (inactive) in experiment [7] and -3.17% (inactive) in experiment [8].
On to `CCSc1nnc(NC(=O)CCNS(=O)(=O)c2cc(Br)cnc2N)s1`, for which the viability in experiment [1] is 79.5%; in experiment [3] it was 79.5% (inactive); in experiment [4], 76.8% (inactive); in experiment [5], 107% (inactive); in experiment [6] (setting [9]), 106%; in experiment [6] (setting [10]) it was 107%. The Her2 level in experiment [2] is 107% (inactive). In addition, the differential viability (reversal) in experiment [6] (H69AR cells + 2 uM doxorubicin) was 1.07% (inactive). Moreover, the inhibition was -1.04% (inactive) in experiment [7] and -0.82% (inactive) in experiment [8].

Source of the values: PubChem BioAssay.
